Six molecules from ChEMBL document CHEMBL4043110 (Bioorg Med Chem, 2017) can be followed below.

Data set [1] deals with Epidermal growth factor receptor (Homo sapiens), P00533 [UNDEFINED MUTATION]. Put plainly: Inhibition of EGFR exon 19 deletion mutant phosphorylation at Y1086 residue in human PC9 cells up to 1000 nmol/L after 6 hrs by Western blot analysis. Type of data set: cell-based. Put shortly:
(§1)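 The buffer was supplemented with protease inhibitor cocktail, 40 mmol/L sodium fluoride and 1 mmol/L sodium orthovanadate. Protein was quantified by BCA before immunoblotting.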

Data set [2] is filed under the species Homo sapiens. Kind of data set: Selectivity index, ratio of IC50 for wild type EGFR (unknown origin) to IC50 for EGFR L858R/T790M double mutant (unknown origin).
For data set [3], the target named is T1, Epidermal growth factor receptor (Homo sapiens, UniProt P00533). Kind of data set: Inhibition of wild-type EGFR in human LoVo cells assessed as inhibition of ERK phosphorylation at P-p44/42 residue up to 1000 nmol/L after 6 hrs by Western blot analysis. The class given is cell-based. Put shortly: as §1
A short description of data set [4]: Solubility of the compound in PBS at pH 7.4. The class given is physicochemical.
For data set [5], the system named is Epidermal growth factor receptor (Homo sapiens), P00533 [UNDEFINED MUTATION]. Kind of data set: Inhibition of EGFR exon 19 deletion mutant in human PC9 cells assessed as inhibition of AKT phosphorylation at S473 residue up to 1000 nmol/L after 6 hrs by Western blot analysis. The class given is cell-based. Put shortly:
as §1

For data set [6], the system named is Epidermal growth factor receptor (Homo sapiens), P00533 [L858R,T790M]. Put plainly: Inhibition of EGFR L858R/T790M mutant in human H1975 cells assessed as inhibition of AKT phosphorylation at S473 residue up to 1000 nmol/L after 6 hrs by Western blot analysis. The class given is cell-based. The essentials: as §1
Data set [7] shares this test system. Put plainly: Inhibition of EGFR L858R/T790M mutant phosphorylation at Y1086 residue in human H1975 cells up to 1000 nmol/L after 6 hrs by Western blot analysis. The class given is cell-based. Put shortly:
as §1

The subject of data set [8] is Epidermal growth factor receptor (Homo sapiens), P00533 [UNDEFINED MUTATION]. Kind of data set: Inhibition of EGFR exon 19 deletion mutant in human PC9 cells assessed as inhibition of ERK phosphorylation at P-p44/42 residue up to 1000 nmol/L after 6 hrs by Western blot analysis. Type of data set: cell-based. Put shortly: as §1
Data set [9] has as its system BEAS-2B. Put plainly: Antiproliferative activity against human BEAS2B cells after 72 hrs by MTS assay. The class given is cell-based.
The target in data set [10] is T1, Epidermal growth factor receptor. Put plainly: Inhibition of wild-type EGFR phosphorylation at Y1086 residue in human LoVo cells up to 1000 nmol/L after 6 hrs by Western blot analysis. The class given is cell-based. The essentials: as §1
The target is the same in data set [11]. Put plainly: Inhibition of wild-type EGFR in human LoVo cells assessed as inhibition of AKT phosphorylation at S473 residue up to 1000 nmol/L after 6 hrs by Western blot analysis. Type of data set: cell-based. Put shortly: as §1
The subject of data set [12] is PC-9. Put plainly: Antiproliferative activity against human PC9 cells harboring EGFR exon 19 deletion mutant after 72 hrs by MTS assay. The class given is functional, cell-based. To be noted: PC-9, 72 h. The essentials: (§2)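 NCI-H460, PC9 or NCI-H1975 cells were grown in RPMI 1640 with 10% FBS at 37 °C and 5% CO2, and used at passages 3–5 from thawing. Exponentially growing cells were seeded at 7000 cells/well. After 24 h the medium was replaced with medium containing a 3-fold serial dilution of compound in DMSO, and cells were incubated 72 h at 37 °C. MTS was added for 2 h and A490 read. Samples were run in triplicate and repeated at least three times.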

The target in data set [13] is Epidermal growth factor receptor (Homo sapiens, UniProt P00533, L858R/T790M). Put plainly: Inhibition of EGFR L858R/T790M mutant (unknown origin) using Tyr 4 peptide as substrate in presence of ATP by Z-LYTE kinase assay.
Data set [14] deals with T1, Epidermal growth factor receptor. Put plainly: Inhibition of wild-type EGFR (unknown origin) using Tyr 4 peptide as substrate in presence of ATP by Z-LYTE kinase assay.
The subject of data set [15] is NCI-H1975. Put plainly: Antiproliferative activity against human NCI-H1975 cells harboring EGFR L858R/T790M double mutant after 72 hrs by MTS assay. The class given is functional, cell-based. To be noted: NCI-H1975, 72 h. Put shortly: as §2
The test system of data set [16] is NCI-H460. Put plainly: Antiproliferative activity against human NCI-H460 cells after 72 hrs by MTS assay. To be noted: NCI-H460, 72 h. Type of data set: functional, cell-based. Put shortly: as §2
Data set [17] concerns Epidermal growth factor receptor (Homo sapiens), P00533 [L858R,T790M]. Put plainly: Inhibition of EGFR L858R/T790M mutant in human H1975 cells assessed as inhibition of ERK phosphorylation at P-p44/42 residue up to 1000 nmol/L after 6 hrs by Western blot analysis. Type of data set: cell-based. Put shortly:
as §1

The subject of data set [18] is NCI-H1975. Kind of data set: Antitumor activity against human NCI-H1975 cells harboring L858R/T790M mutant xenografted in nude mouse at 5 mg/kg/day, ig administered once daily for 30 days measured every 2 days of dosing. Type of data set: functional, organism-based. Put shortly: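 Female nude mice (6–8 weeks) were injected subcutaneously in the right flank with NCI-H1975 cells (1 × 10^6/mouse). Once tumors reached about 150–200 mm3, mice were randomized (n = 10 per group). They were dosed intragastrically at 5 mg/kg/day for 30 consecutive days, or given vehicle DMSO/Cremophor-EL/PBS (1:1:8). Tumor length and width were measured by caliper every two days, and volume = width × width × length/2.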

Data set [19] concerns Mus musculus. Put plainly: Toxicity in nude mouse assessed as effect on body weight at 5 mg/kg/day, ig administered once daily for 30 days. The class given is organism-based. To be noted: in vivo, po, 720 h.

Active and inactive are the calls of the source. No cut-off for these calls is given here. A value given as a limit tells only on which side of the number the result lay.

Sequence of Epidermal growth factor receptor (Homo sapiens, UniProt P00533, L858R/T790M) (P00533 25-1210 T790M/L858R limits assumed): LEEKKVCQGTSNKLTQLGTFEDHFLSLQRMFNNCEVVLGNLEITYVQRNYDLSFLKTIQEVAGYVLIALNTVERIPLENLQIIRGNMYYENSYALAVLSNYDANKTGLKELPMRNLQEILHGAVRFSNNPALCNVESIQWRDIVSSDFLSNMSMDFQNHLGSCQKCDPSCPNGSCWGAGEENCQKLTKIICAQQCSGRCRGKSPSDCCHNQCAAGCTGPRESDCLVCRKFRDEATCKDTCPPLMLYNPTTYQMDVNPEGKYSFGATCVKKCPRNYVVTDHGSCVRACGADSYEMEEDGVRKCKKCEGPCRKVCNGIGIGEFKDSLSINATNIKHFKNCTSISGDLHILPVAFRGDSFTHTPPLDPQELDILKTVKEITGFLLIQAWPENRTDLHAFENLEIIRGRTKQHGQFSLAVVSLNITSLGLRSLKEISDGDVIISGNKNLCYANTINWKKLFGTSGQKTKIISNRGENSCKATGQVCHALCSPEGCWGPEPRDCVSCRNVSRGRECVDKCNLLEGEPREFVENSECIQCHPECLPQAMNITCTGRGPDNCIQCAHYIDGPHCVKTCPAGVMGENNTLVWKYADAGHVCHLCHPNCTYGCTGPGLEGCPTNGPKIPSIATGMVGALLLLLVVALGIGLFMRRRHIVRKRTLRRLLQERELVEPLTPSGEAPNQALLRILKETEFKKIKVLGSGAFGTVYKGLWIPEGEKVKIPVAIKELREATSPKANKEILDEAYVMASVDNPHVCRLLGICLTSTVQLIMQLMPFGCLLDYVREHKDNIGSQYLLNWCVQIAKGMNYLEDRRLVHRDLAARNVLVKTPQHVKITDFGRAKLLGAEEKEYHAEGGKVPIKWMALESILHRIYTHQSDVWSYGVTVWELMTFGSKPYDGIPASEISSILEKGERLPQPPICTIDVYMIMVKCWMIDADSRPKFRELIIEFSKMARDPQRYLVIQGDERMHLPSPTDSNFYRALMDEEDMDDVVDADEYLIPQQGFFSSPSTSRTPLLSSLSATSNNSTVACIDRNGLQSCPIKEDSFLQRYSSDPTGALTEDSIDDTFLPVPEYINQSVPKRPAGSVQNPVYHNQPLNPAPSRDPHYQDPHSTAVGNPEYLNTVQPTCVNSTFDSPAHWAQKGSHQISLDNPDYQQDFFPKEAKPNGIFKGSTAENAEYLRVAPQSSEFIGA
Sequence of Epidermal growth factor receptor (Homo sapiens), P00533 [L858R,T790M] (P00533 whole entry T790M/L858R, looked up): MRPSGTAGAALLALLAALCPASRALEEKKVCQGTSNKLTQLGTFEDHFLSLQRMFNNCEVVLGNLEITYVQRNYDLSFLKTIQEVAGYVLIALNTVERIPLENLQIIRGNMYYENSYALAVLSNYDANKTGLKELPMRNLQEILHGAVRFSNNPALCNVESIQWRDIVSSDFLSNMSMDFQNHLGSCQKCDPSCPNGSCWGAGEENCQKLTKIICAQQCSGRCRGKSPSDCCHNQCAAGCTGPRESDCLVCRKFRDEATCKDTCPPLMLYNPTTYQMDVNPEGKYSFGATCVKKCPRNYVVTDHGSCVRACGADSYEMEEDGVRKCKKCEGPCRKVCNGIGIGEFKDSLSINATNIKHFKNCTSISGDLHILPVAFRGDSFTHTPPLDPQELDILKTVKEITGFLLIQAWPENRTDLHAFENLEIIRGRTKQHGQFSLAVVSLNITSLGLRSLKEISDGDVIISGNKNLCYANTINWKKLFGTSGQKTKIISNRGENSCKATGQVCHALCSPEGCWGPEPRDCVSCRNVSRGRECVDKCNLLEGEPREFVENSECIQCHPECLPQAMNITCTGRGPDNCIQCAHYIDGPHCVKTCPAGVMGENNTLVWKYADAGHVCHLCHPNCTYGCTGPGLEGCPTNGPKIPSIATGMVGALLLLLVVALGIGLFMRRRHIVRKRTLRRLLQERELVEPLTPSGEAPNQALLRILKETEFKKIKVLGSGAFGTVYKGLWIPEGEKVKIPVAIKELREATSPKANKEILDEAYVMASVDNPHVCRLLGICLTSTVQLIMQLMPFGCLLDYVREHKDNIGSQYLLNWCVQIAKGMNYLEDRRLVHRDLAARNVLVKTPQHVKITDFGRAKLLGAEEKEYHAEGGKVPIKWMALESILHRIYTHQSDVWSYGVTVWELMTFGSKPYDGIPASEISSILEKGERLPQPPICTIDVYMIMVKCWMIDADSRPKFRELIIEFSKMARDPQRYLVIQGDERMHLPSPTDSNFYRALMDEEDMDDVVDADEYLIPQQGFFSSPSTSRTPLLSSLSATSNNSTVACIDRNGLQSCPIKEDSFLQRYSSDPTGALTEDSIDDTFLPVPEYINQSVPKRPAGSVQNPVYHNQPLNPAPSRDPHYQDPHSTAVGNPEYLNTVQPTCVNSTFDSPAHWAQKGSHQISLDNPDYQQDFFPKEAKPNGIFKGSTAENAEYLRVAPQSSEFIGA
T1 sequence (P00533 whole entry): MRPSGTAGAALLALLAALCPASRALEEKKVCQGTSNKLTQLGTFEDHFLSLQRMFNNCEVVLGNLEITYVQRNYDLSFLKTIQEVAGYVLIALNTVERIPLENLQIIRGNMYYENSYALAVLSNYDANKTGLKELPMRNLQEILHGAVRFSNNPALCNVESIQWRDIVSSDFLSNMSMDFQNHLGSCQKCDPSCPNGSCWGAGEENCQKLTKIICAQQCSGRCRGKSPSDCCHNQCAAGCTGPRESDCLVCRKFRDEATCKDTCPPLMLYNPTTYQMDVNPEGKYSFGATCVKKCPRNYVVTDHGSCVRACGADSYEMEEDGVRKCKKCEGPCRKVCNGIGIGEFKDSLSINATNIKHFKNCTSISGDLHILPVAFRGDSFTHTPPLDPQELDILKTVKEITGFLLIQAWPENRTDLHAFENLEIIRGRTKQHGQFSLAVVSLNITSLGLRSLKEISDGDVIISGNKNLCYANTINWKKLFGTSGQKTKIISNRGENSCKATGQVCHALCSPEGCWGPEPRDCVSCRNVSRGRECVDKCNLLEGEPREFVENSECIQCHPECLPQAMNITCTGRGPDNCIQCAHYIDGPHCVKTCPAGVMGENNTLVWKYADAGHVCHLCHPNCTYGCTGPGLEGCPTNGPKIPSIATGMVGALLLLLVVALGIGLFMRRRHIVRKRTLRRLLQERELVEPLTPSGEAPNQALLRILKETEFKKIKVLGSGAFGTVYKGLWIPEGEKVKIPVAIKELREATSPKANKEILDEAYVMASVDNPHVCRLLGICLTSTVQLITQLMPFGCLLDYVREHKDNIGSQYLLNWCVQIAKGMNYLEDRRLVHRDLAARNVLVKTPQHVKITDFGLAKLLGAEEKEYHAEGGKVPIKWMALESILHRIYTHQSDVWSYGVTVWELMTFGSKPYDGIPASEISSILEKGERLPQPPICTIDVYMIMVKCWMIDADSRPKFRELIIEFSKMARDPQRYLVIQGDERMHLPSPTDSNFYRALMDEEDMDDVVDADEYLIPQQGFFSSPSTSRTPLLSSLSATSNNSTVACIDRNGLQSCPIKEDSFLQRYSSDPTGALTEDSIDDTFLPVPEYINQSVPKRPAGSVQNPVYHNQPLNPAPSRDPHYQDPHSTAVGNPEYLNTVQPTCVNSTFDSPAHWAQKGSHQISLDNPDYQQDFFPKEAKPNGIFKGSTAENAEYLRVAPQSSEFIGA
Sequence of Epidermal growth factor receptor (Homo sapiens), P00533 [UNDEFINED MUTATION] (P00533 whole entry, looked up, stated change not applied): as the sequence (P00533 whole entry) above

`C=CC(=O)Nc1cc(Nc2nccc(-c3cn(C)c4c(F)cccc34)n2)c(OC)cc1N(C)CC[N+](C)(C)[O-]`: the inhibition entry in data set [1], in data set [5], in [6], in data set [7], in data set [8] and in data set [17] was “Active” throughout. For the same molecule, the Ratio IC50 in data set [2] was determined as 33.4. Also, the “inhibition (INH)” value in data set [3], in data set [10] and in data set [11] was “Not Active” each time. In data set [4], this molecule displayed a solubility of over 10000 µg/mL. The half-inhibitory concentration (IC50) turned out to be 28400 nM in [9]; 46.7 nM in [12]; 17.8 nM in data set [13]; 595 nM in data set [14]; 89.9 nM in data set [15]; 1140 nM in data set [16].
Turning to `C=CC(=O)Nc1cc(Nc2nccc(-c3cn(C)c4c(F)cccc34)n2)c(OC)cc1N(C)CCN(C)C`, the inhibition result in data set [1], in data set [5], in [6], in data set [7], in [8] and in [17] was “Active” throughout. In data set [2], the Ratio IC50 came to 29.2. Besides, the “inhibition (INH)” value in [3], in [10] and in [11] was “Not Active” each time. The same molecule gave a solubility in [4] of under 100 µg/mL. In addition, the IC50 in data set [9] came out at 15600 nM; in data set [12] it was 20.5 nM; in data set [13] it was 6 nM; in data set [14] it was 175 nM; in [15], 32.9 nM; in data set [16] it was 875 nM.
Take `C=CC(=O)Nc1cc(Nc2nccc(-c3cn(C)c4ccccc34)n2)c(OC)cc1N(C)CC[N+](C)(C)[O-]`: the inhibition result in data set [1], in data set [5], in data set [6], in data set [7], in data set [8] and in [17] was “Active” each time. Further, the Ratio IC50 in data set [2] came out at 49.9. For the same molecule, the “inhibition (INH)” value in data set [3], in data set [10] and in [11] was “Not Active” in each case. This molecule also registered a solubility in data set [4] of over 10000 µg/mL. Further, the result in data set [18] was Active. The IC50 came to 15100 nM in [9]; 16.1 nM in data set [12]; 6.4 nM in data set [13]; 318 nM in data set [14]; 17.4 nM in data set [15]; 611 nM in data set [16]. Also, the Activity entry in [19] is on record as “Non-Toxic”.
In [4], `C=CC(=O)Nc1cc(Nc2nccc(-c3cn(C)c4ccccc34)n2)c(OC)cc1N(C)CCN(C)C` [OSIMERTINIB] returned a solubility of under 100 µg/mL. The IC50 in data set [9] came out at 14900 nM; in data set [12] it was […]; in data set [15], […]; in data set [16], 416 nM.
For `C=CC(=O)Nc1cc(Nc2nccc(-c3cn(C)c4ccc(F)cc34)n2)c(OC)cc1N(C)CC[N+](C)(C)[O-]`, the inhibition entry in data set [1], in data set [5], in [6], in data set [7], in data set [8] and in data set [17] was “Active” throughout. Also, the Ratio IC50 in data set [2] is 35. For the same molecule, the “inhibition (INH)” value in data set [3], in [10] and in data set [11] was “Not Active” throughout. In addition, in data set [4], the solubility was under 100 µg/mL. For the same molecule, the concentration for half-maximal inhibition (IC50) in [9] was 15700 nM; in [12] it was 26.2 nM; in [13], 10.2 nM; in [14], 357 nM; in [15] it was 45.6 nM; in [16] it was 892 nM.
Regarding `C=CC(=O)Nc1cc(Nc2nccc(-c3cn(C)c4ccc(F)cc34)n2)c(OC)cc1N(C)CCN(C)C`, the inhibition result in data set [1], in data set [5], in data set [6], in [7], in [8] and in data set [17] was “Active” each time. Moreover, the Ratio IC50 in [2] turned out to be 34.3. Further, the “inhibition (INH)” value in [3], in data set [10] and in data set [11] was “Not Active” in each case. This molecule also had a solubility in data set [4] of under 100 µg/mL. In addition, the concentration for half-maximal inhibition (IC50) was determined as 7900 nM in [9]; 8.1 nM in data set [12]; 4.9 nM in data set [13]; 166 nM in [14]; 15.3 nM in data set [15]; 430 nM in data set [16].
